# Casp6 inh – inhibitors of human caspase-6 | inhibition, % at 12.5 µM | hit rate 0.53% among 350,000 | P55212 | purified caspase-6, Z-VEID-R110 cleavage fluorescence;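 active means mean inhibition across replicates at least about 35%, with every replicate also reaching that limit, limit read from the data; inconclusive means only one of the two criteria met; inactive means neither criterion met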
# Target sequence (P55212 24-179 limits assumed): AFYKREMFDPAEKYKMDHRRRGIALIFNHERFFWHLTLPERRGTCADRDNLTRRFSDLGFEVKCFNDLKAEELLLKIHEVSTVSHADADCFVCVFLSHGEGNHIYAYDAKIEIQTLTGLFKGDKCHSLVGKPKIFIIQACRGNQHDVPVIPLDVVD
# Target sequence (P55212 194-293 limits assumed): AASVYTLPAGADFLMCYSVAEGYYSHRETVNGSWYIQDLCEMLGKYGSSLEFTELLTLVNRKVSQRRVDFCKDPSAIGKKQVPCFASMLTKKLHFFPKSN
# Vif imaging – HIV Vif inhibition. HEK293T cells, Vif self-association by quenched fluorescence, imaging, 24 h. inhibition, % at 7.49 µM. hit rate 0.35% among 340,000; in the data active means inhibition above about 50%, passing the limit was not always enough; inconclusive means no clear call, values can overlap the other calls; inactive means below about 31%
# T cell HTS – T cell immune modulation candidate; 2C CD8+ T cell-vesicle binding, flow cytometry; hits give low values; response (vesicle binding), % at 7 µM; hit rate 0.068% among 330,000;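 active means response, share of CD8 T cells binding vesicles, and their 90th percentile fluorescence all below set limits, cut at about 80% in these data, passing the limit was not always enough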;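 further: values below 100% mean blocked vesicle binding to the CD8+ T cells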
#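 System: murine 2C transgenic CD8+ T lymphocytes; also added: QL9-loaded Drosophila micro-vesicles; times: binding 1.5 h at 37 °C; measured by: flow cytometry, PE anti-B7-1 (FL2) versus Alexa647 anti-CD8 (FL8), PFA-fixed; control set: Peptide-free naked vesicles (low) and QL9 vesicles with 0.7% DMSO vehicle (high)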
# Myeloid diff MLP – compounds promoting myeloid differentiation; ER-HoxA9 myeloid progenitors, lysozyme-GFP differentiation, flow cytometry; calls only at 10 µM; hit rate 1% among 360,000; AID 624256;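 active means normalized GFP-positive differentiation at or above the plate's own cutoff, the solvent-only control mean plus 3 SD; inconclusive means no clear call, values can overlap the other calls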;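 further: cells exposed to compound for four days before flow analysis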
# Hits are given with their value; n = inactive; u = inconclusive; x = no result shown; + = active, no number; ! = not active in a repeat. Hits are enriched below; roughly 1.4% of the tested compounds scored in any of these assays.
SMILES,Casp6 inh,Vif imaging,T cell HTS,Myeloid diff MLP
CN(Cc1ccccc1)C(=O)c1cccc(NC(=O)Cc2cccc(NC(=O)C3CCN(C(=O)C4CC4)CC3)c2)c1,n,n,x,+
N=c1c(C(=O)NC2CCCCC2)cc2c(=O)n3ccccc3nc2n1Cc1cccnc1,n,n,n,+
CC(C)CN1C(=O)C(=O)N(CC(=O)c2ccc3c(c2)OCO3)C1=O,n,147,n,n
CCc1ccc(-c2nc(CCl)cs2)cc1,n,100.0,n,n
CCCCC[C@H](O)/C=C/[C@@H]1[C@@H](C/C=C\CCCC(=O)OC)[C@@H](O)C[C@H]1O,x,n,n,n
Cc1cc(C(=O)Nc2cccc3c2O[C@@H](CN(C)CC2CC2)[C@@H](C)CN([C@H](C)CO)C3=O)n(C)n1,n,x,x,x
C[C@H]1CN([C@@H](C)CO)C(=O)Cc2cc(NC(=O)C3CCCCC3)ccc2O[C@H]1CN(C)S(=O)(=O)c1ccccc1,n,x,x,x
COC(=O)C[C@@H]1CC[C@H](NC(=O)c2ccc3c(c2)OCO3)[C@@H](CO)O1,43,x,x,n
c1ccc2nc(-c3ccc(N4CCOCC4)cc3)ccc2c1,x,n,n,n
C[C@H]1CN([C@@H](C)CO)C(=O)CCCn2cc(nn2)CO[C@@H]1CN(C)S(=O)(=O)c1ccc(Oc2ccccc2)nc1,n,x,x,+
C[C@@H]1CN([C@@H](C)CO)C(=O)Cc2cc(NC(=O)CCCN(C)C)ccc2O[C@H]1CN(C)C(=O)Nc1ccccc1,n,x,x,x
C#CCOCCOCCOCCNc1nc(N2CCN(C(=O)CCCCCCCCCCNC(=O)[C@H]([C@@H](C)CC)n3cc(CCCCCN)nn3)CC2)nc(N2CCN(C(=O)CCCCCCCCCCNC(=O)[C@H](CO)n3cc(CCCCCN)nn3)CC2)n1,x,95.7,n,n
Cc1cc(NC(=O)C23CC4CC(C2)CC(n2cnc([N+](=O)[O-])n2)(C4)C3)no1,46.9,n,n,n
Cc1cccc(N(C)C(=O)c2cc(S(=O)(=O)N3CCc4ccccc43)cn2C)c1,n,n,n,+
O=C(NCC(c1ccco1)N1CCc2ccccc21)c1ccccc1 (configuration not stated),51.6,n,n,n
O=C(Cc1ccccn1)NCC[C@H]1CC[C@@H](NC(=O)c2ccccc2F)[C@@H](CO)O1,n,x,x,x
CCOC(=O)N1CCN(C(=O)Cn2nc(C)n3nc(-c4ccc(CC)cc4)cc3c2=O)CC1,n,n,n,u
CC=Cc1ccc2n(c1=O)C[C@H]1[C@H](CO)[C@@H](C(=O)N3CCc4ccccc4C3)[C@@H]2N1Cc1ccncc1 (mixture of isomers),n,x,x,x
Cc1ccc(S(=O)(=O)C(C#N)c2nc3ccccc3nc2N2CCCC2)cc1 (configuration not stated),x,n,n,+
Cc1ccc(S(=O)(=O)Nc2ccc3c(c2)C(=O)N([C@@H](C)CO)C[C@@H](C)[C@H](CN(C)C(=O)c2ccccc2)OCCCC[C@H](C)O3)cc1,n,x,x,x
COc1cccc(-c2cc3nc(NCc4cccnc4)n(C)c(=O)c3s2)c1,n,n,x,n
COc1ccc(CN(C)C[C@H]2Oc3ccc(NC(=O)Cc4cn(C)c5ccccc45)cc3CC(=O)N([C@H](C)CO)C[C@@H]2C)cc1,n,x,x,x
OC(CN1C2=NCCN2c2ccccc21)c1ccc(Br)cc1 (configuration not stated),x,n,n,+
O=C(Nc1ccc(F)cc1)N[C@@H]1CC[C@@H](CCNC(=O)c2ccccc2F)O[C@@H]1CO,n,x,x,x
O=C(NCc1ccncc1)c1ccc(OCc2ccccc2)cc1,36,n,n,n
SMILES,Casp6 inh,Vif imaging,T cell HTS,Myeloid diff MLP
Cc1ccc(NC(=O)c2ccc([N+](=O)[O-])o2)c(C)c1,n,n,n,+
Cc1cccc2sc(NC(=O)Cn3cccc3)nc12,n,x,n,+
COc1cc(C(C)=O)ccc1OCC(=O)NCC1(N2CCCCC2)CCCCC1,n,51.0,n,n
O=C(NC1CCCCC1)[C@@H]1CC=C[C@@H]2CCN(C3CCCCC3)C(=O)[C@@H]21,n,52.6,n,n
COc1ccccc1CNC(=O)c1ccc(Cl)c(NC2=NC3CS(=O)(=O)CC3S2)c1 (configuration not stated),n,60,n,n
C=CCN1C(=O)[C@@H]2Cc3c([nH]c4ccccc34)C(c3ccc(O)cc3)N2C1=S (some centres not stated),x,n,n,+
COc1ccc(OCCCC(=O)Nc2ncn[nH]2)cc1,n,51,n,n
CCCCC(=O)NC(NC(=S)N1CCOCC1)C(Cl)(Cl)Cl (configuration not stated),n,n,n,n
O=C(Nc1ccccc1C(=O)O)c1cccc(C(=O)Nc2ccccc2C(=O)O)c1,n,110,n,n
CCN1C(=O)[C@H]2[C@H]3CN=C(SCc4ccc(C#N)cc4)N3[C@@](Cc3ccccc3)(C(=O)OC)[C@H]2C1=O,n,n,x,n
COc1cccc(S(=O)(=O)N[C@@H]2C=C[C@@H](CC(=O)NCc3ccc(F)cc3)O[C@@H]2CO)c1,n,x,x,x
CN(C)c1ccc(/C=C2\CCC/C(=C\c3ccccc3)C2=O)cc1,n,n,n,+
O=c1sc(N2CCN(c3ccc(F)cc3)CC2)nc2ccsc12,n,68.3,n,n
COc1cc(OC)c(-c2nn3c(C4CCCCC4)nnc3s2)cc1OC,43,n,n,n
Cc1ccc(C(=O)N/C(=C\c2ccc(-c3ccc(Cl)cc3)o2)C(=O)NCCCN(C)C)cc1,n,n,n,+
C[C@H](CO)N1C[C@H](C)[C@@H](CN(C)C)Oc2ccc(NC(=O)Nc3ccc(C(F)(F)F)cc3)cc2CC1=O,n,x,x,x
CNc1c2c(nn1C)CCCC2,n,n,x,+!
CN(C)C(CNC(=O)c1ccc(NC(=O)CC#N)cc1)c1ccccc1 (configuration not stated),n,n,n,x
COC(=O)c1ccccc1NC1=C/C(=N\S(=O)(=O)c2ccc(C(=O)O)cc2)c2ccccc2C1=O,x,n,n,n
CCN(CC)CCNC(=O)Cn1nc(Cc2ccncc2)c2ccccc2c1=O,n,n,n,n
O=C(O)c1ccc(-n2cccc2/C=C2/NC(=O)N(c3ccccc3)C2=O)cc1,69.5,n,n,n
CC(=O)NC(CCC(=O)O)C(=O)O (configuration not stated),n,n,x,n
N#C/C(=C\c1ccc(O)c(O)c1)C(=O)c1ccc(O)c(O)c1,72,n,n,n
O=C(C[C@H]1CC[C@@H](NC(=O)Nc2ccc(F)cc2)[C@@H](CO)O1)NCc1ccccn1,n,x,x,x
Cc1ccn2c(NC3CCCCC3)c(-c3cccc(-c4cccc(Cl)c4)c3)nc2c1,n,n,n,+
c1ccc(-c2nnc(SCc3nc4ccccc4[nH]3)n2Cc2ccco2)cc1,x,n,n,n
O=C(NCCc1ccccc1)C1CCN(c2nc3ccccc3o2)CC1,n,n,n,n
C[C@H]1CN([C@@H](C)CO)C(=O)c2cc(C#Cc3cccnc3)cnc2O[C@H]1CN(C)S(=O)(=O)c1ccccc1F,n,x,x,x
COc1ccccc1NC(=O)N[C@@H]1C=C[C@H](CC(=O)N[C@@H](C)c2ccccc2)O[C@@H]1CO,n,x,x,x
O=C(C[C@H]1C=C[C@H](NC(=O)c2ccccc2)[C@H](CO)O1)NCc1ccc(Oc2ccccc2)cc1,n,x,x,x

# Screening results deposited in PubChem BioAssay by several laboratories.
